The list is not random: actives were taken first. Their share in the collection is about 4.6%.
OX1R antag-1: blocks the human orexin 1 receptor; O43613; CHO/OX1R cells, Fluo-8 calcium fluorescence, orexin A; inhibition, % at 5 µM; 0.43% of 330,000 active; AID 434989;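 active = inhibition above its plate's threshold, mean inhibition of all tested compounds on the plate plus 3 SD, cut at about 37% in these data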
TAAR1 antagonist: antagonists of human TAAR1; Q96RJ0; CHO RD-HGA16 TAAR1, Fluo-8 calcium fluorescence, antagonist; inhibition, % at 3 µM; 1.5% of 360,000 active;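 active = inhibition above a per-plate cutoff, the mean inhibition of test compounds on that plate plus 3 SD, cut at about 49% in these data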
Target sequence (Q96RJ0 whole entry, looked up): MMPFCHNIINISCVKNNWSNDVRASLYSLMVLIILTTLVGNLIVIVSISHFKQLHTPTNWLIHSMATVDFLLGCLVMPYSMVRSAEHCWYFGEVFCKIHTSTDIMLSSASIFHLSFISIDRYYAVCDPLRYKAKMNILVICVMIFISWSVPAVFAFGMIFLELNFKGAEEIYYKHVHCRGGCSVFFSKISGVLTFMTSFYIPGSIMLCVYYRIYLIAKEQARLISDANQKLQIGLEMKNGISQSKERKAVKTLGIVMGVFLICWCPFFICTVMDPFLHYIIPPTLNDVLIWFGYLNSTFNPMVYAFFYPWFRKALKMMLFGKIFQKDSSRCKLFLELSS
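Material: CHO RD-HGA16 cells bearing hTAAR1; compound dosing: one-point dosing, 3 µM nominal final; schedule: dye loading 75 min at 37 °C, then 30 min room temperature; measured by: calcium fluorescence with Fluo-8; control set: vehicle and agonist controls; replication: n of 1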
GPR7 antag: blocks human GPR7 receptor signaling; P48145; GPR7-expressing cells, fluorescence antagonist assay; inhibition, % at 4.4 µM; 1.1% of 290,000 active; in the data active = inhibition above about 16%, passing the limit was not always enough;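 also: cells stimulated with the agonist NPW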
Target sequence (P48145 whole entry, looked up): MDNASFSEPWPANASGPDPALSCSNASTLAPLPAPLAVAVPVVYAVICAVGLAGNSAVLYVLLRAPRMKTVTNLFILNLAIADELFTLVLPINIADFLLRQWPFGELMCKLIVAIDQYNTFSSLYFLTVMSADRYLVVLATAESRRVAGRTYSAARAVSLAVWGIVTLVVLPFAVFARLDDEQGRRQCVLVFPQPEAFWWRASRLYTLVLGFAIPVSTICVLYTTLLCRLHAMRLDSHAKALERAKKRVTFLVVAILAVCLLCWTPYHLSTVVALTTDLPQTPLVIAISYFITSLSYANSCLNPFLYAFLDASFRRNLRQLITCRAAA
TAAR1 agonist: human TAAR1 agonism; activation, % at 3 µM; 0.99% of 360,000 active; AID 624467; CHO RD-HGA16 TAAR1, Fluo-8 calcium fluorescence; vehicle wells 0%, saturating PEA agonist 100%;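 active = activation above the mean activation of all test compounds in the run plus 3 SD, cut at about 38% in these data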
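System: CHO-derived RD-HGA16 cells with stable Gα16 and human TAAR1 / Times: 17-24 h plating, Fluo-8 75 min 37 °C, 30 min RT / Technique: calcium-sensitive Fluo-8 signal, excitation 470-495, emission 515-575 nm / Measure: % activation relative to PEA EC100 response / Benchmarks: DMSO and PEA EC100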
OX1R antag-2: antagonists of human orexin 1 receptor (OX1R); OX1R-expressing cells, FRET antagonist read-out; O43613; inhibition, % at 6.6 µM; 1.8% of 330,000 active; in the data active = inhibition mostly above about 38%, no sharp cut-off; inactive = mostly below about 40%
CHO parental Ca: counter-screen for OX1R antagonists: effect in parental CHO cells; inhibition, % at 5.6 µM; 0.63% of 330,000 active; AID 463079; parental CHO-K1, ATP-induced calcium, Fluo-8 fluorescence;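 active = inhibition above that plate's mean sample inhibition plus 3 SD, cut at about 26% in these data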
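Material: parental CHO cells / Compound: single nominal dose of 5.6 µM per compound / Signal: Fluo-8 fluorescence / Replicates: singlicate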
Large screens that a line does not name were inactive; ! = not active in a repeat.

O=C(NCC1CCCN1S(=O)(=O)c1cccs1)c1cccc(Cl)c1 (centres undefined)	OX1R antag-2 52.6 (no result: GPR7 antag)
COc1cccc(N2C(=O)CN(Cc3cc(OC)c(OC)c(OC)c3)C2=S)c1	none
CCc1ccc(S(=O)(=O)NCCc2csc(-c3ccccc3)n2)s1	OX1R antag-2 40.8
Cc1ccc(-c2cc(C(=O)Nc3cc(C(=O)O)ccc3C)c3ccccc3n2)cc1	none
CC1CCN(C(=O)CN(c2ccccc2)S(=O)(=O)N(C)C)CC1	GPR7 antag 21
O=C(NC1=C(Nc2ccc(Cl)cc2)C(=O)c2ccccc2C1=O)c1ccccc1	none
N=c1oc2ccccc2cc1-c1nc(-c2ccc(Cl)cc2)cs1	none
CCOC(=O)c1oc2ccccc2c1NC(=O)c1cccc(OC)c1OC	TAAR1 antagonist 49
C=CCNC(=S)NC(CC(=O)OC)c1ccc2c(c1)OCO2 (centres undefined)	none
CC(=O)c1ccc(S(=O)(=O)NCCC(=O)NC2CCN(Cc3ccccc3)CC2)cc1	none (no result: GPR7 antag)
O=[N+]([O-])c1cccc(N=NN(CCO)c2cccc([N+](=O)[O-])c2)c1	TAAR1 antagonist 51
Cc1cccc(C)c1NC(=O)COC(=O)c1c2c(nc3ccccc13)/C(=C\c1ccc3c(c1)OCO3)CCC2	TAAR1 antagonist 53
Cc1ccc(NC(=O)c2noc(C(C)C)c2[N+](=O)[O-])cc1	none
N=c1c(C(=O)NCc2ccccc2)cc2c(=O)n3ccccc3nc2n1CCCN1CCOCC1	OX1R antag-2 45 (no result: GPR7 antag)
CCOc1ccc2oc(C(=O)Nc3ccc(N4CCOCC4)cc3)c(C)c2c1	TAAR1 antagonist 50
Cc1cc(NC(=O)c2c(F)cccc2Cl)n(-c2nc3ccccc3[nH]2)n1	TAAR1 antagonist 50
OCCCc1nc2n(n1)C(c1cccs1)C=C(c1ccccc1)N2 (centres undefined)	CHO parental Ca 33 (no result: TAAR1 antagonist, TAAR1 agonist)
Fc1ccc(COc2ccccc2CNCc2ccncc2)cc1	none
Cc1cc(C(F)(F)F)nc(CCNC(=O)C2CCC(=O)N(Cc3cccc(F)c3)C2)n1 (centres undefined)	none
C/C(N)=C(/C#N)C(=O)CSc1nnc(SCc2ccc(Cl)cc2)s1	TAAR1 antagonist 52.1!
O=C(Cn1cnc2cc([N+](=O)[O-])ccc2c1=O)Nc1ccccc1-c1ccccc1	OX1R antag-2 48.5
Cc1ccccc1C(=O)Nc1ccc(-c2nc3ccc(C(=O)c4ccccc4)cc3[nH]2)cc1	TAAR1 antagonist 103
O=C(Nc1ccc(Cl)cc1)Nc1cccc2nsnc12	OX1R antag-2 44
Cc1cc(C)cc(NC(=O)NCC(O)COc2ccc([N+](=O)[O-])cc2)c1 (centres undefined)	none
CCCCNC(=S)N(C)/N=C/c1ccc(OCC(=O)Nc2c(C)cc(C)cc2C)c(OC)c1	none
O=C(NC1=C(NC2CCS(=O)(=O)C2)C(=O)c2ccccc2C1=O)c1ccccc1 (centres undefined)	OX1R antag-2 72.9
COc1ccccc1C(=O)Nc1cccc2c1CCCC2	OX1R antag-2 27.4
O=C(Nc1cc(C(F)(F)F)ccc1N1CCOCC1)C1Cc2ccccc2CN1C(=O)c1ccco1 (centres undefined)	GPR7 antag 40
COc1c2ccoc2c(OC[C@@H](O)C(C)(C)O)c2oc(=O)ccc12	OX1R antag-2 62.4
NC(=O)c1ccccc1NC(=O)CSc1nc2c(c(=O)[nH]1)CCCC2	none
O=C1c2c(O)cccc2Cc2cccc(O)c21	TAAR1 antagonist 104 (no result: GPR7 antag)
Cc1ccc(NC(=O)COC(=O)C2=COCCO2)c([N+](=O)[O-])c1	none
O=C1N=C(N2CCOCC2)S/C1=C\c1ccncc1	OX1R antag-2 39
CC(C)Cc1cc(C(=O)Nc2cccnc2)no1	none
COc1ccc(-c2noc(CCC(=O)N3CCN(c4ccccc4OC)CC3)n2)cc1	none (no result: GPR7 antag)
CCN(CC)c1ccc(-c2nn3c(-c4ccccc4OC)nnc3s2)cc1	OX1R antag-2 39.2, CHO parental Ca 30.3 (no result: TAAR1 antagonist, TAAR1 agonist)
COc1ccc(CNC(=S)Nc2cccc(F)c2)cc1	none
CCOc1[nH]n(-c2ccc(Cl)cc2)c(=O)c1C=Nc1ccc(Cl)cc1	CHO parental Ca 38
O=C(N/N=C\CCc1ccccc1)c1ccco1	none
O=C(Nc1cccc(S(=O)(=O)Nc2ccccc2F)c1)c1ccc2ccccc2n1	OX1R antag-2 82
COC(=O)c1c(-c2ccc(S(C)(=O)=O)cc2)sc2cc(OC)ccc12	none (no result: GPR7 antag)
S=C(NCCC(c1ccccc1)c1ccccc1)Nc1ccccc1Cl	TAAR1 antagonist 50.0
Cc1cc(C)cc(-n2ccnc2SCC(=O)O)c1	GPR7 antag 30
COc1ccc(SCC(=O)Nc2ccc(N3CCN(C)CC3)c(F)c2)cc1	none
CC(C(=O)Nc1ccccc1Br)c1ccc([N+](=O)[O-])cc1 (centres undefined)	none
CCN=C1S/C(=C\c2ccc(N3CCOCC3)cc2C)C(=O)N1CC	none
Cc1ccc(S(=O)(=O)NC(=O)C2(C)CCN2C(=O)C2CCCCC2)nc1 (centres undefined)	none (no result: OX1R antag-1, GPR7 antag, OX1R antag-2, CHO parental Ca)
COCC1CCCCN1C(=O)c1cc(COc2ccc3ncccc3c2)on1 (centres undefined)	OX1R antag-1 55, CHO parental Ca 47
CCC1Sc2ccccc2N(CC(=O)NCc2ccc3c(c2)OCO3)C1=O (centres undefined)	TAAR1 antagonist 50
COc1ccc(OC)c(C(c2nnnn2C2CCCC2)N2CCN(c3ccccc3F)CC2)c1 (centres undefined)	GPR7 antag 28
COc1cccc(-c2ncc3ccccc3c2COC(=O)N2CCOCC2)c1	TAAR1 antagonist 56 (no result: GPR7 antag)
O=C(CC(c1ccccc1)(c1ccccc1)c1ccccc1)N[C@@H](Cc1ccc(O)cc1)C(=O)O	OX1R antag-2 50
Cc1ccc(C(C(=O)NC(C)(C)C)N(Cc2ccco2)C(=O)CCC(=O)Nc2nccs2)cc1 (centres undefined)	none (no result: OX1R antag-1, TAAR1 antagonist, TAAR1 agonist, OX1R antag-2, CHO parental Ca)
C1=C(CCNc2ncnc3c2[nH]c2ccccc23)CCCC1	GPR7 antag 41, CHO parental Ca 69
CN(c1ccccc1)S(=O)(=O)c1ccc(-c2ccccc2)cc1	TAAR1 antagonist 51.8

Screening results (PubChem BioAssay)
